From ChEMBL document CHEMBL2040821, “Design, synthesis, and biological evaluation of 1-[(2-benzyloxyl/alkoxyl)methyl]-5-halo-6-aryluracils as potent HIV-1 non-nucleoside reverse transcriptase inhibitors with an improved drug resistance profile” (J Med Chem, 2012)

How the values were obtained:
[1] = target: Human immunodeficiency virus type 1 reverse transcriptase (Human immunodeficiency virus 1, UniProt Q72547); test: Inhibition of HIV1 reverse transcriptase using poly(ra)/oligo(dT)15 homopolymer template as substrate after 1 hr
[2] = Selectivity index, ratio of CC50 for human MT4 cells to EC50 for HIV1 SF33; format: toxicity, cell-based; details: read-out: Ratio CC50/EC50
Procedure, shortened: (§1)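 SI is CC₅₀ in MT4 cells over EC₅₀ for each strain. For CC₅₀, MT4 cells (5 × 10⁴/well) were exposed to graded compound concentrations for 3 days at 37 °C, then given CCK-8/XTT for 4 h at 37 °C and read at 450 nm absorbance. Assays were run in triplicate.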

[3] = tested on: Human immunodeficiency virus 1; test: Antiviral activity against HIV1 SF33 infected in human MT4 cells assessed as inhibition of viral p24 antigen production after 7 days by ELISA; format: functional, organism-based; details: Human immunodeficiency virus 1, SF33, MT4, 168 h
Procedure, shortened: (§2)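 MT4 cells (4 × 10⁴/well) were infected with 200 TCID₅₀ of HIV-1 and incubated 2 h at 37 °C. Compounds were then added at serial dilutions. Each compound was run in triplicate, reported as mean SD.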

[4] = tested on: Human immunodeficiency virus 1; test: Antiviral activity against NNRTI-resistant HIV1 A17 expressing reverse transcriptase K103N and Y181C mutant infected in human MT4 cells assessed as inhibition of viral p24 antigen production after 7 days by ELISA; format: functional, organism-based; details: Human immunodeficiency virus 1, A17, MT4, 168 h; procedure, shortened: as §2
[5] = Selectivity index, ratio of CC50 for human MT4 cells to EC50 for NNRTI-resistant HIV1 A17 expressing reverse transcriptase K103N and Y181C mutant; format: toxicity, cell-based; details: read-out: Ratio CC50/EC50; procedure, shortened: as §1
[6] = tested on: MT4; test: Cytotoxicity against human MT4 cells after 3 days by XTT assay; format: cell-based; details: mt4, 72 h
Procedure, shortened: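 MT4 cells (5 × 10⁴/well) exposed to graded compound concentrations at 37 °C for 3 days. CCK-8 reagent then added, with a further 4 h at 37 °C for XTT formazan colour development. Absorbance read at 450 nm to give CC₅₀. Each compound run in triplicate.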

[7] = tested on: Human immunodeficiency virus 1; test: Ratio of nevirapine EC50 to compound EC50 for HIV1 SF33; format: functional

Row | SMILES | IC50 [1] | selectivity ratio [2] | EC50 [3] | EC50 [4] | selectivity ratio [5] | CC50 [6] | Ratio EC50 [7]
1 | CCOCn1c(Cc2ccccc2)c(I)c(=O)[nH]c1=O | 114 nM |  |  |  |  |  | 
2 | CCOCn1c(Cc2cc(C)cc(C)c2)c(I)c(=O)[nH]c1=O | 110 nM | 23700 | 6 nM | 637 nM | 222 | 142 µM | 
3 | CCOCn1c(Cc2cc(F)cc(F)c2)c(I)c(=O)[nH]c1=O | 11800 nM | 559 | 537 nM | > 10000 nM | < 30 | 300 µM | 
4 | O=c1[nH]c(=O)n(COCc2ccccc2)c(Cc2ccccc2)c1I | 10 nM | 1660 | 45 nM | > 10000 nM | < 7 | 74.8 µM | 
5 | Cc1cc(C)cc(Cc2c(I)c(=O)[nH]c(=O)n2COCc2ccccc2)c1 | 3 nM | 38200 | 2 nM | 91 nM | 1080 | 98.3 µM | 325
6 | O=c1[nH]c(=O)n(COCc2ccccc2)c(Cc2cc(F)cc(F)c2)c1I | 15 nM | 20200 | 6 nM | 2540 nM | 48 | 121 µM | 46
7 | CCOCn1c(Cc2ccccc2)c(Br)c(=O)[nH]c1=O | 1820 nM | 75 | 2070 nM | > 10000 nM | < 15.5 | 155 µM | 
8 | CCOCn1c(Cc2cc(C)cc(C)c2)c(Br)c(=O)[nH]c1=O | 210 nM |  |  |  |  |  | 
9 | O=c1[nH]c(=O)n(COCc2ccccc2)c(Cc2ccccc2)c1Br | 1520 nM | 39 | 1720 nM | > 10000 nM | < 6.7 | 67.4 µM | 
10 | Cc1cc(C)cc(Cc2c(Br)c(=O)[nH]c(=O)n2COCc2ccccc2)c1 | 43 nM | 16900 | 9 nM | 601 nM | 253 | 152 µM | 
11 | CCOCn1c(Cc2ccccc2)c(N(C)C)c(=O)[nH]c1=O | 162 nM | 270 | 614 nM | > 10000 nM | < 16.6 | 166 µM | 
12 | CCOCn1c(Cc2cc(C)cc(C)c2)c(N(C)C)c(=O)[nH]c1=O | 39 nM |  |  |  |  |  | 
13 | CN(C)c1c(Cc2ccccc2)n(COCc2ccccc2)c(=O)[nH]c1=O | 12 nM | 264 | 345 nM | > 10000 nM | < 9 | 91.8 µM | 
14 | Cc1cc(C)cc(Cc2c(N(C)C)c(=O)[nH]c(=O)n2COCc2ccccc2)c1 | 21 nM | 5200 | 14 nM | 2200 nM | 25 | 55.8 µM | 46
15 | Cc1cc(C)cc(Cc2c(I)c(N)nc(=O)n2COCc2ccccc2)c1 | 7220 nM |  |  |  |  |  | 
16 | Cc1cc(C)cc(Cc2c(Br)c(N)nc(=O)n2COCc2ccccc2)c1 | 16300 nM |  |  |  |  |  | 
17 | CC(C)c1c(Cc2ccccc2)n(COCc2ccccc2)c(=O)[nH]c1=O | 20 nM | 3840 | 22 nM | > 10000 nM | < 6.6 | 84.6 µM | 
18 | Cc1ccnc2c1NC(=O)c1cccnc1N2C1CC1 [NEVIRAPINE] |  |  | 68 nM | > 10000 nM |  | 325 µM | 
